Common to all, as to format: functional, organism-based
Assay [1] concerns Escherichia coli. The experiment in a line: Antimicrobial activity against Escherichia coli ATCC 11229 at 200 ug/disk by agar diffusion method. In short, it runs like this: (§1)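 Agar diffusion per European Pharmacopoeia. Antibiotic medium No. 1 inoculated with cell suspension and poured into plates. Paper disks loaded with 200 µg substance placed on the cooled agar, then prediffused 2 h in a refrigerator. Incubation 18 h at 37 °C (C. maltosa at 27 °C). Inhibition zone diameters read at end of incubation. Penicillin G positive control.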
(In general: In agar diffusion tests the substance spreads into inoculated agar from a disc or well.)

Assay [2] concerns Staphylococcus aureus. The experiment in a line: Antimicrobial activity against Staphylococcus aureus ATCC 6538 at 200 ug/disk by agar diffusion method. In short, it runs like this: as §1
Assay [3] relates to Candida maltosa. The assay can be described thus: Antimicrobial activity against Candida maltosa SBUG 700 at 200 ug/disk by agar diffusion method. In short, it runs like this:
as §1

The subject of assay [4] is Influenza A virus. The assay can be described thus: Antiviral activity against influenza A virus infected in MDCK cells. Put shortly:
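Each compound (1.0 mg) was dissolved in 100 µL methanol, then in MEM, giving a 1 mg/mL stock. Compounds were tested at noncytotoxic concentrations against influenza A virus and HSV type I.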

The values that follow come from ChEMBL document CHEMBL1151276, “Antiviral Terpenoid Constituents of Ganoderma pfeifferi” (J Nat Prod, 2005).

In brackets after ≈: the same amount, converted by molar mass. Activity calls are given as the source filed them. No cut-off for these calls is given here.

In the case of `CC(CC(=O)C[C@@](C)(O)C1=C[C@H](O)[C@]2(C)[C@]1(C)C(=O)C=C1[C@@]3(C)CCC(=O)C(C)(C)[C@@H]3C[C@H]3O[C@@]132)C(=O)O` (stereo not given in full), the result in assay [1], in assay [2] and in assay [3] was inactive.

Consider `C/C(=C\CC[C@@H](C)[C@H]1CC[C@@]2(C)C3=C(CC[C@]12C)[C@@]1(C)CCC(=O)C(C)(C)[C@@H]1CC3=O)CO` [GANODERONE A], for which the outcome in assay [1], in assay [2], in assay [4] and in assay [3] was inactive.

With `C/C(C=O)=C\CC[C@@H](C)[C@H]1CC[C@@]2(C)C3=CC[C@H]4C(C)(C)C(=O)CC[C@]4(C)C3=CC[C@]12C` [GANODERAL A], the result in assay [4] was inactive.

`CC(C)[C@@H](C)/C=C/[C@@H](C)[C@H]1CC[C@H]2C3=CCC4CC(=O)CC[C@]4(C)[C@H]3CC[C@]12C` (stereo not given in full): the result in assay [1], in assay [2] and in assay [3] was inactive.

For the compound `NC12CC3CC(CC(C3)C1)C2.O=S(=O)(O)O` [AMANTADINE SULFATE], inhibition in assay [4] was half-maximal at 15 µg/mL (IC50).

Regarding `C/C(C=O)=C\CC[C@@H](C)[C@H]1CC[C@@]2(C)C3=C(CC[C@]12C)[C@@]1(C)CCC(=O)C(C)(C)[C@@H]1CC3=O` [LUCIALDEHYDE B], the result in assay [1], in assay [2] and in assay [3] was inactive. In addition, in assay [4], it took 3 µg/mL (≈ 6.63 µM) to reach half-maximal inhibition (IC50).

Regarding `C[C@H](CCC1OC1(C)CO)[C@H]1CC[C@@]2(C)C3=C(CC[C@]12C)[C@@]1(C)CCC(=O)C(C)(C)[C@@H]1CC3=O` (stereo not given in full) [GANODERONE C], in assay [4], the IC50 (as a rule, the point on the concentration scale where inhibition reaches its midpoint) is 2.6 µg/mL (≈ 5.52 µM).

Turning to `CC(C)[C@@H](C)/C=C/[C@@H](C)[C@H]1CC[C@H]2C3=CC[C@H]4C[C@@H](O)CC[C@]4(C)[C@H]3CC[C@]12C`, the result in assay [1], in assay [2] and in assay [3] was inactive. For the same compound, the IC50 in assay [4] stood at 0.78 µg/mL (≈ 1.96 µM).

Take `C/C(=C\CC[C@@H](C)[C@H]1CC[C@@]2(C)C3=CC[C@H]4C(C)(C)C(=O)CC[C@]4(C)C3=CC[C@]12C)CO` [GANODEROL A]: the outcome in assay [1], in assay [2], in assay [4] and in assay [3] was inactive.
